Measured values as given in ChEMBL document CHEMBL1132294, “Derivatives of the new ring system indolo[1,2-c]benzo[1,2,3]triazine with potent antitumor and antimicrobial activity” (J Med Chem, 1999).
Converted amounts (≈) assume the structure as drawn.

Legend:
[1] = tested on: Shigella; assay: Antibacterial activity was evaluated against shigella.; format: functional
Outline: (§1)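 Recent clinical isolates grown in nutrient broth, pH 7.2, inoculum 10³ bacterial cells/tube, with serial compound dilutions. […] Mean of at least three separate experiments.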

[2] = tested on: MOLT-4; assay: Antitumor activity was evaluated against leukemia cell line MOLT-4(human acute T lymphoblastic leukemia); format: functional, cell-based
Outline: (§2)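 Exponentially growing leukemia/lymphoma cells resuspended at 1×10⁵ cells/mL in RPMI with serial drug dilutions. Viability by MTT after 4 days at 37 °C. Concentration giving 50% growth inhibition versus untreated controls found by linear regression. Mean of at least three experiments.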

[3] = tested on: Streptococcus; assay: Antibacterial activity was evaluated against streptococcus.; format: functional; outline: as §1
[4] = tested on: Staphylococcus; assay: Antibacterial activity was evaluated against staphylococcus; format: functional; outline: as §1
[5] = tested on: Mycobacterium tuberculosis; assay: Antibacterial activity was evaluated against Mycobacterium tuberculosis (ATCC); format: functional
Outline: (§3)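 Broth microdilution in Middlebrook 7H9 with 0.5% glycerol and 10% OADC, containing serial concentrations of compound (diluted in medium from a DMSO solution). Plates were incubated 9 days at 37 °C, and viable bacteria were read by MTT. MIC is the mean of at least three separate experiments.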

[6] = tested on: Mycobacterium; assay: Antibacterial activity was evaluated against MAC (Mycobacterium Avium Complex ); format: functional
Outline: (§4)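 Mycobacterial suspension (turbidity of 1 McFarland standard, 10⁸ CFU/mL) added to Middlebrook 7H9 with 0.5% glycerol, 10% OADC and serial compound dilutions. Incubated at 37 °C, 1 day for M. smegmatis and M. fortuitum, 9 days for MAC. Viable mycobacteria counted by MTT. MIC given as mean of at least three separate experiments.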

[7] = tested on: Mycobacterium tuberculosis; assay: Antibacterial activity was evaluated against Mycobacterium tuberculosis (clinical isolate 1104); format: functional; outline: as §3
[8] = tested on: HeLa; assay: Antitumor activity was evaluated against human cervix carcinoma cell line HeLa.; format: functional, cell-based
Outline: (§5)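 Solid-tumour and KB lines: exponentially growing cells seeded at 5×10⁴ cells/mL, allowed to adhere 16 h, then serial drug dilutions added. Viability by MTT after 4 days. Growth expressed as % of untreated controls, 50% inhibitory concentration by linear regression. Untreated cells undergo at least three rounds of multiplication.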

[9] = tested on: CHO-K1; assay: Antitumor activity was evaluated against Chinese hamster ovary carcinoma cell line CHO-K1.; format: functional, cell-based; conditions: Cricetulus griseus; outline: as §5
[10] = tested on: WIL2-NS; assay: Antitumor activity was evaluated against lymphoma cell line Wil2-NS (human splenic B lymphoblastoid cells).; format: functional, cell-based; outline: as §2
[11] = tested on: MT4; assay: Antitumor activity was evaluated against leukemia cell line MT-4(human CD4+ T cells expressing the TAT gene of HTLV-1).; format: functional, cell-based; outline: as §2
[12] = tested on: CCRF-SB; assay: Antitumor activity was evaluated against leukemia cell line CCRF-SB(human acute B lymphoblastic leukemia).; format: functional, cell-based; outline: as §2
[13] = tested on: ACHN; assay: Antitumor activity was evaluated against human renal adenocarcinoma cell line ACHN.; format: functional, cell-based; outline: as §5
[14] = tested on: Salmonella; assay: Antibacterial activity was evaluated against salmonella.; format: functional; outline: as §1
[15] = tested on: Mycolicibacterium fortuitum; assay: Antibacterial activity was evaluated against Mycobacterium fortuitum.; format: functional; outline: as §4
[16] = tested on: CCRF-CEM; assay: Antitumor activity was evaluated against leukemia cell line CCRF-CEM(human acute T lymphoblastic leukemia).; format: functional, cell-based
Outline: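 Exponentially growing leukemia/lymphoma cells resuspended at 1×10⁵ cells/mL in RPMI with serial drug dilutions. Viability by MTT after 4 days at 37 °C. Mean of at least three experiments.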

[17] = tested on: Aspergillus fumigatus; assay: Antimycotic activity against Aspergillus fumigatus was evaluated as compound minimum inhibitory concentration at which no macroscopic signs of fungal growth were detected.; format: functional
[18] = tested on: Mycolicibacterium smegmatis; assay: Antibacterial activity was evaluated against Mycobacterium smegmatis; format: functional; outline: as §4
[19] = tested on: Candida parapsilosis; assay: Antimycotic activity against Candida parapsilosis was evaluated. MIC was defined as compound concentration at which no macroscopic signs of fungal growth were detected.; format: functional; conditions: Lodderomyces parapsilosis
Outline: (§6)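 Yeast inocula from 30 h Sabouraud dextrose broth cultures at 37 °C, diluted to 5×10³ cells/mL. Dermatophyte inocula from 5-day cultures, homogenized and diluted to 0.05 OD₅₉₀/mL. Inocula added to medium with serial dilutions, incubated at 37 °C, read visually at 2 days (yeast) or 3 days (dermatophytes). Mean of at least three experiments.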

[20] = tested on: Trichophyton benhamiae; assay: Antimycotic activity against Trichophyton mentagrophytes was evaluated. MIC was defined as compound concentration at which no macroscopic signs of fungal growth were detected.; format: functional, Arthroderma benhamiae; outline: as §6
[21] = tested on: L1210; assay: Antitumor activity was evaluated against leukemia cell line L1210 (mouse leukemia).; format: functional, cell-based; outline: as §2
[22] = tested on: Cryptococcus neoformans; assay: Antimycotic activity against Cryptococcus neoformans was evaluated. MIC was defined as compound concentration at which no macroscopic signs of fungal growth were detected.; format: functional; outline: as §6
[23] = tested on: Candida tropicalis; assay: Antimycotic activity against Candida paratropicalis was evaluated. MIC was defined as compound concentration at which no macroscopic signs of fungal growth were detected.; format: functional; outline: as §6
[24] = tested on: HT-29; assay: Antitumor activity was evaluated against human colon adenocarcinoma cell line HT-29.; format: functional, cell-based; outline: as §5
[25] = tested on: Candida albicans; assay: Antimycotic activity against Candida albicans was evaluated as minimum inhibitory concentration of compound at which no macroscopic signs of fungal growth were detected; format: functional; outline: as §6
[26] = tested on: 5637; assay: Antitumor activity was evaluated against human bladder carcinoma cell line 5637.; format: functional, cell-based; outline: as §5
[27] = tested on: IMR-32; assay: Antitumor activity was evaluated against human neuroblastoma cell line IMR-32.; format: functional, cell-based; outline: as §5

Q: For `O=Nc1c2ccccc2n2nnc3cc(Cl)ccc3c12`, which MIC [1] is on record?
A: > 200 µM

Q: What about the IC50 [2] of the same compound?
A: 1100 nM

Q: And the MIC [3]?
A: 0.4 µM (≈ 0.113 µg/mL)

Q: What about the MIC [4] of the same compound?
A: 0.4 µM (≈ 0.113 µg/mL)

Q: What about the MIC [5] of the same compound?
A: 4.4 µM (≈ 1.24 µg/mL)

Q: And the MIC [6]?
A: 0.6 µM (≈ 0.17 µg/mL)

Q: What about the MIC [7] of the same compound?
A: 5.9 µM (≈ 1.67 µg/mL)

Q: What about the IC50 [8] of the same compound?
A: 9200 nM

Q: And the IC50 [9]?
A: 9300 nM

Q: And the IC50 [10]?
A: 800 nM

Q: And the IC50 [11]?
A: 900 nM

Q: What about the IC50 [12] of the same compound?
A: 2800 nM

Q: And the IC50 [13]?
A: 7600 nM

Q: And the MIC [14]?
A: > 200 µM

Q: And the MIC [15]?
A: > 5 µM

Q: And the IC50 [16]?
A: 1800 nM

Q: And the MIC [17]?
A: 6.2 µM (≈ 1.75 µg/mL)

Q: And the MIC [18]?
A: > 5 µM

Q: What about the MIC [19] of the same compound?
A: 3 µM (≈ 0.848 µg/mL)

Q: And the MIC [20]?
A: 50 µM (≈ 14.1 µg/mL)

Q: And the IC50 [21]?
A: 2400 nM

Q: And the MIC [22]?
A: 1.6 µM (≈ 0.452 µg/mL)

Q: And the MIC [23]?
A: 25 µM (≈ 7.07 µg/mL)

Q: What about the IC50 [24] of the same compound?
A: 35000 nM

Q: And the MIC [25]?
A: 12 µM (≈ 3.39 µg/mL)

Q: And the IC50 [26]?
A: 2600 nM

Q: And the IC50 [27]?
A: 2200 nM
